# Experimental data collected from several papers.
# Lines come from different studies, so protocols differ.
# Target: Serine/threonine-protein kinase TAO3 (TAOK3, Homo sapiens, UniProt Q9H2K8)
# Residues used in one study (Q9H2K8 1-898): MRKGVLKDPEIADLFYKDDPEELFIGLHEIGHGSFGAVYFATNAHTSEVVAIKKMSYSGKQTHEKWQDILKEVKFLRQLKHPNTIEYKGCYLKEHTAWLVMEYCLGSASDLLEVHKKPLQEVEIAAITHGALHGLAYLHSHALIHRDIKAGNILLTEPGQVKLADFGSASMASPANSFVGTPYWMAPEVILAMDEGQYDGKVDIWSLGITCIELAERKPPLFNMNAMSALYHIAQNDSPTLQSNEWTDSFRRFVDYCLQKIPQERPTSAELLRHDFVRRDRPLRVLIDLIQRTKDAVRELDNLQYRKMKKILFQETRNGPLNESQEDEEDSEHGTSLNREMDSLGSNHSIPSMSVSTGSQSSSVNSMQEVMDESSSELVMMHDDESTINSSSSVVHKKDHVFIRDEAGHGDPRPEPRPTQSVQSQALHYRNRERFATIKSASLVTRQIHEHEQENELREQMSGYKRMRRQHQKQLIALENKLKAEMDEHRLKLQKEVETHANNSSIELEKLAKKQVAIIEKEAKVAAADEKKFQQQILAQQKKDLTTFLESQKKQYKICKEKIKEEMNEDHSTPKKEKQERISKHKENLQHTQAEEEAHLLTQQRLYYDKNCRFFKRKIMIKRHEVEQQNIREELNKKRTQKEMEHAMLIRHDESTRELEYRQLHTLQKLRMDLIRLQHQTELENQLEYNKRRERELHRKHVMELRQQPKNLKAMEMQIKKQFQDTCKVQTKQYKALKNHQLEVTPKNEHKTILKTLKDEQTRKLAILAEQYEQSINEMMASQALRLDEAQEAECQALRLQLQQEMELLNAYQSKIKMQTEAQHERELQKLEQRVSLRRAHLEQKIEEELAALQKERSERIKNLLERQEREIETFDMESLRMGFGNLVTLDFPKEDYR
Structure (SMILES),test,setting,endpoint,result
Cn1cc(-c2cc(F)cc(N3CCn4c(cc5c4CCCC5)C3=O)c2CO)cc(Nc2ccc(N3CCN(C4COC4)CC3)cn2)c1=O,"enzyme activity, inhibitor",0.1 µM,inhibition,-6%
Nc1ncc(-c2nc(N3CCOCC3)nc(N3CCOCC3)n2)c(C(F)F)n1,"binding, competition with immobilised ligand",10 µM,remaining binding,70%
Cn1cncc1[C@](O)(COc1ccc(C#N)cc1-c1ccc(OC(F)(F)F)cc1)c1ccc(C#N)cc1,"cell-free assay, competition with immobilised ligand",1 µM,remaining binding,87%
Cn1cc(-c2cccc(N3CCc4c(sc5c4CC(C)(C)C5)C3=O)c2CO)cc(Nc2ccncn2)c1=O,"enzyme activity, inhibitor",1 µM,inhibition,1%
Cc1nn(C)cc1-c1nc2c(N3CCN(Cc4ccc(Cl)cc4)CC3)c(Cl)cnc2[nH]1,"binding, competition with immobilised ligand",1 µM,remaining binding,87%
O=c1[nH]c2ccccc2n1C1CCN(Cc2ccc(-c3[nH]c4cc5ncnc5cc4nc3-c3ccccc3)cc2)CC1,cell-free assay,0.5 µM,remaining signal,111%
COc1ncccc1-c1cnn2ccc(N3CCN(C(=O)OC(C)C)CC3)nc12,"binding, competition with immobilised ligand",1 µM,remaining binding,75%
CC(C)(C)c1cc(C=C(C#N)C#N)cc(Br)c1O,"enzyme activity, inhibitor",0.5 µM,remaining activity,122%
N#CC1(c2ccccn2)CCN(Cc2cc(C(=O)O)c(=O)n3ccccc23)CC1,"cell-free assay, competition with immobilised ligand",1 µM,remaining binding,78%
